Screening results (PubChem)
Many of the other results were omitted from the sample, so hits are more common in it than they were.
XBP1 UPR activ: activators of adaptive arm of unfolded protein response (XBP1); CHO-XBP1 luciferase reporter, IRE1-XBP1 UPR activation, luminescence; percent of tunicamycin response, DMSO as zero; activation, % at 20 µM; 330,000 tested, 0.33% active; AID 463104;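 active = versus positive control, 20 µM dose yields 30% or more activation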
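assay system = CHO-XBP1 luciferase reporter cells | amount = 1000 cells/well | buffer or medium = F12 plus 10% FBS | compound dosing = single point, 20 µM final compound, 1% DMSO | incubation = 16-18 h cell attachment at 37 °C, then 6 h compound exposure | detection = Steady-Glo luminescence read | controls = tunicamycin 10 µg/mL and vehicle-only wells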
CHOP UPR activ: apoptotic UPR (CHOP) activation | CHO-CHOP luciferase reporter, luminescence; percent of tunicamycin response over DMSO baseline | 330,000 tested, 0.34% active | activation, % at 10 µM;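 active = at 10 µM dose, activation of 40% or more, normalized to positive control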
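Assay system: CHO cells with stable CHOP pathway luciferase reporter; Buffer or medium: F12 plus 10% serum; Times: 16-18 h cell attachment, then 6 h compound exposure, 37 °C; Signal: luciferase luminescence; Read-out basis: percent activation relative to tunicamycin control; Control set: tunicamycin high control, DMSO low control.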
Lmaj promast: reduces viability of Leishmania major promastigotes; 200,000 tested, 9% active; resazurin fluorescence viability; inhibition, % at 10 µM; AID 1063; in the data active = inhibition above about 50%;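 note: promastigotes grown with compound for 44 hours at 28 °C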
Dynein cargo inh: dynein cargo transport inhibition; 3617.4 mouse cells, GR-EGFP nuclear translocation imaging; test concentration mostly 20 µM; stimulated with dexamethasone, 1 µM; hits give low values; z-score, hits read low; 220,000 tested, 0.47% active;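 active = plate z-score of nuclear minus cytoplasmic receptor signal below a set negative limit, without overly bright fluorescence or cell loss, cut at about -3.5 in these data, passing the limit was not always enough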;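 note: z-score of nuclear minus cytoplasmic ring GR-EGFP intensity difference per well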
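Schedule: 48 h induction, then 1 h compound, then 30 min agonist, 37 °C. Buffer or medium: tetracycline-free induction medium containing charcoal-stripped FBS. Reagent: 1.0 µM final dexamethasone stimulus. Evaluation: nuclear versus cytoplasmic GR-EGFP signal, averaged per well. Signal: high-content fluorescence imaging after fixation.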
T cruzi repl: blocks replication of Trypanosoma cruzi; inhibition, % (concentration not given with the values); T. cruzi beta-gal in NIH3T3, luminescence, 90 h; AID 1885; 300,000 tested, 1.4% active;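 active = mean inhibition across valid replicates above about 55%, limit read from the data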;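 note: signal also drops with host cell toxicity which is not excluded here; higher percent means less beta-gal luminescence so fewer parasites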
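Read-out: Parasite load inhibition, % | Test system: Mouse NIH/3T3 fibroblasts infected with β-gal-expressing T. cruzi Tulahuen C4 | Amount: 5,000 cells/well | Medium: DMEM, 2% fetal bovine serum | Signal: GalScreen β-gal luminescence, detergent lysis, 60 min | Timing: 3 h attach, ≥90 h co-culture | Also added: Tulahuen C4 trypomastigotes, 5000/well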
CHOP inhibitor: inhibitors of CHOP induction in ER stress response; CHO-K1 CHOP-promoter luciferase, tunicamycin-induced, 15-18 h; inhibition, % at 10 µM; 220,000 tested, 3.8% active;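 active = compounds that reduced the stress-induced luciferase reporter signal by more than about 70% of percent inhibition, limit read from the data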
Of the large screens only hits and unclear results are named; the others gave an inactive call.

Cc1ccc(-c2nn(-c3ccccc3)cc2CC(=S)N2CCOCC2)cc1	none (no result: Lmaj promast, Dynein cargo inh, CHOP inhibitor)
CC(=O)Nc1ccc(S(=O)(=O)N2CCC(c3nc4c(nnn4Cc4ccccc4Cl)c(=O)[nH]3)CC2)cc1	none (no result: Lmaj promast, Dynein cargo inh, CHOP inhibitor)
NC(=S)N/N=C/c1ccccc1OCc1cccc(Cl)c1	T cruzi repl 62
COc1ccc2nc(-n3c(O)c(C4=c5ccccc5=NC4=O)[nH]c3=S)sc2c1	CHOP inhibitor 103 (no result: XBP1 UPR activ, CHOP UPR activ)
Cc1ccc(C(=O)NCCNC(=O)COc2ccc(C)c(C)c2)cn1	none (no result: Lmaj promast, Dynein cargo inh, CHOP inhibitor)
Cc1c(NS(=O)(=O)c2ccc(N3CCN(C)CC3)c([N+](=O)[O-])c2)c(=O)n(-c2ccccc2)n1C	none
CC(C)CN=Cc1c(O)c([N+](=O)[O-])cc2oc3c(c12)CCCC3	CHOP inhibitor 84
Nc1c(N(Cc2ccccc2)C(=O)COc2ccc(F)cc2Cl)c(=O)[nH]c(=O)n1Cc1ccccc1	none (no result: Lmaj promast, Dynein cargo inh, T cruzi repl, CHOP inhibitor)
CCN(CC)S(=O)(=O)c1ccc(C)c(NC(=O)COc2ccc(Cl)cc2Br)c1	CHOP inhibitor 74
COc1ccc(-n2nc(C(=O)NCC(=O)NCCc3ccc(OC)c(OC)c3)c3ccccc3c2=O)cc1Cl	none (no result: Lmaj promast, Dynein cargo inh, CHOP inhibitor)
Cc1ccc(S(=O)(=O)N(C)c2ccc(OCC(=O)Nc3ccc(C(=O)N(C)C)cc3)cc2)cc1C	none (no result: Lmaj promast, Dynein cargo inh, T cruzi repl, CHOP inhibitor)
Cc1ccc(C)c(NC(=S)NC2CC3CCC(C2)N3Cc2ccco2)c1 (configuration not stated)	none
O=S(=O)(Nc1nc2ccccc2nc1Nc1cccc(S(=O)(=O)N2CCCCC2)c1)c1ccccc1	Lmaj promast 69.0, CHOP inhibitor 74.5
COc1ccc2sc(/C=C/c3ccccc3O)[n+](C)c2c1	Lmaj promast 92 (no result: XBP1 UPR activ, CHOP UPR activ, T cruzi repl)
COC(=O)[C@H]1[C@H]2C[C@@H]3c4[nH]c5cc(OC)ccc5c4CCN3C[C@H]2C[C@@H](OC(=O)/C=C/c2cc(OC)c(OC)c(OC)c2)[C@@H]1OC	none (no result: Lmaj promast, Dynein cargo inh, T cruzi repl, CHOP inhibitor)
COc1cccc2sc(=NC(=O)CS(=O)(=O)c3ccc(F)cc3)n(C)c12	T cruzi repl 55 (no result: Lmaj promast, Dynein cargo inh, CHOP inhibitor)
CCC(=NCCc1c(C)[nH]c2ccc(OC(F)(F)F)cc12)C1=C(O)CC(c2ccccc2)CC1=O (configuration not stated)	none
CCCCOC(=O)C[N+](C)(C)CCOC1CC2CCC1(C)C2(C)C (configuration not stated)	Lmaj promast 69
CC(=O)Nc1ccc(-c2csc(NC(=O)CCCc3cccs3)n2)cc1	Lmaj promast 75
O=[N+]([O-])c1cccc2c(Br)[nH]nc12	none (no result: XBP1 UPR activ, CHOP UPR activ, Lmaj promast, Dynein cargo inh, T cruzi repl)
O=C(Nc1ccccc1)N1CCN(c2cccc(C(F)(F)F)c2)CC1	Lmaj promast 90
CCC(c1nnnn1CCc1ccccc1)N(Cc1ccco1)Cc1cc2cc(C)cc(C)c2[nH]c1=O (configuration not stated)	Lmaj promast 90 (no result: CHOP inhibitor)
CC(C)C[C@H](N)c1nnc(SCC(=O)Nc2ccc(Br)cc2)o1	none (no result: Lmaj promast, Dynein cargo inh, CHOP inhibitor)
Cc1ccc2c(c1)[nH]c1c(N3CCN(Cc4ccccc4)CC3)ncnc12	Lmaj promast 97 (no result: CHOP inhibitor)
CN1CCN(c2ccc(S(=O)(=O)N3CCCCC3)cc2NC(=O)COc2ccc(F)cc2)CC1	T cruzi repl 64 (no result: Lmaj promast, Dynein cargo inh, CHOP inhibitor)
N#Cc1ccc(C(=O)N/N=C/c2cn(CC(=O)O)c3ccccc23)c(F)c1	Lmaj promast 58
OC1(c2cccc(C(F)(F)F)c2)CCN(CCN2CCCCC2)CC1	none (no result: Lmaj promast, Dynein cargo inh, CHOP inhibitor)
Cc1ncc(CN2CCCC(CCC(=O)NCc3ccccc3F)C2)s1 (configuration not stated)	Lmaj promast 77.2, T cruzi repl 61.0
CCCNC(=O)c1ccc(N2CCC3(CC2)CC(c2ccccc2)=NO3)c(NC(=O)c2ccc(Br)cc2)c1	none (no result: Lmaj promast, Dynein cargo inh, CHOP inhibitor)
Cc1cccc(C)c1OCCCCN1CCCCC1	none (no result: Lmaj promast, Dynein cargo inh, CHOP inhibitor)
FC(F)(F)c1ccccc1/C=N/n1c(COc2ccccc2)n[nH]c1=S	none (no result: Lmaj promast, Dynein cargo inh, CHOP inhibitor)
O=C(O)c1cccc(NC(=O)c2cn(-c3ccccc3)nc2-c2ccc(F)cc2)c1	none (no result: Lmaj promast, Dynein cargo inh, CHOP inhibitor)
O=C(/C=C/c1ccc(OC2CSC2)cc1)c1ccc(Cl)cc1	Lmaj promast 54
C=CCn1c(SCc2c(C)noc2C)nc2sc3c(c2c1=O)CCCC3	CHOP inhibitor 82.7
O=C(O)c1ccc(NC(=S)NC(NC(=O)c2ccco2)C(Cl)(Cl)Cl)cc1 (configuration not stated)	none
